Laboratory results taken from ChEMBL document CHEMBL1141097, “Indole-3-acetic acid antagonists of the prostaglandin D2 receptor CRTH2” (J Med Chem, 2005).

Columns and labels:
[1] = target: T1, Prostaglandin D2 receptor 2 (Homo sapiens, UniProt Q9Y5Y4); experiment: Concentration required to inhibit PGD-2 (10 nM) stimulated [Ca2+] flux in CHO cells expressing human CRTH2 receptor; assay type: cell-based
T1 sequence (Q9Y5Y4 whole entry): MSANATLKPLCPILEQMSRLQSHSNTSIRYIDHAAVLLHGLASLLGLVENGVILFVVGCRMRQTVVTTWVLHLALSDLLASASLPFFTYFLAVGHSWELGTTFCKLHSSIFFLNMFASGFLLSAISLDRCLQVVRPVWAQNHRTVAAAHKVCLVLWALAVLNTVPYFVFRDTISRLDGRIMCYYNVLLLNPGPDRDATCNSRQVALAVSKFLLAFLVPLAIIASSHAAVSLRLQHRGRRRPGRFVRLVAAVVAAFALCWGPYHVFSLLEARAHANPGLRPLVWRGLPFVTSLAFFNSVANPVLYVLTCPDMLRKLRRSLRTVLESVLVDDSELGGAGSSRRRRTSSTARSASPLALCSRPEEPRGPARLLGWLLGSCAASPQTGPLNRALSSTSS
How it was run: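 CHO cells expressing human CRTH2 were stimulated with 10 nM PGD2 and calcium mobilization was read. Inhibition is expressed as IC50. Antagonism was also tested by parallel shifts of the PGD2 dose–response curve with increasing antagonist (pA2).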

[2] = target: T1, Prostaglandin D2 receptor 2; experiment: Binding affinity towards human CRTH2 receptor expressed in CHO cells; assay type: cell-based
How it was run: (§1)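 Radioligand binding on membranes from CHO cells expressing recombinant human CRTH2 or human DP receptor, reported as Ki.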

[3] = target: T2, Prostaglandin D2 receptor (Homo sapiens, UniProt Q13258); experiment: Binding affinity towards human DP receptor expressed in CHO cells; assay type: cell-based; how it was run: as §1
T2 sequence (Q13258 whole entry): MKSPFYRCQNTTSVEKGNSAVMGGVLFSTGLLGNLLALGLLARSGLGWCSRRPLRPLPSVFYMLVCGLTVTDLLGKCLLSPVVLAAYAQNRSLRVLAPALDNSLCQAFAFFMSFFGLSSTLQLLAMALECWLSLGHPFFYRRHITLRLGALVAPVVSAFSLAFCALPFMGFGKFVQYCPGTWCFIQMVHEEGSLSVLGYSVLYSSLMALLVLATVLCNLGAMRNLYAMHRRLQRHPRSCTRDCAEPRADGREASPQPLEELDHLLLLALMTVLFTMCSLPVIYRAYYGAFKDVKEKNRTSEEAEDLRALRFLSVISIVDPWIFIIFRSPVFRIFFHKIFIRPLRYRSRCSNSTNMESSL

[4] = target: T1, Prostaglandin D2 receptor 2; experiment: Binding affinity towards human CRTH2 receptor expressed in CHO cells; range 25 nM to 8 uM; assay type: cell-based
[5] = target: T1, Prostaglandin D2 receptor 2; experiment: In vitro agonist potency towards human CRTH2 receptor expressed in CHO cells; range 15 to 50 nM
[6] = Area under curve for the compound upon i.v. dose of 1 mg/kg in rats; assay type: ADME, organism-based; parameters: dose 1 mg/kg, route intravenous; conditions: rat, in vivo, iv
How it was run: (§2)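 Rats given a single dose, 1 mg/kg intravenous or 10 mg/kg oral, then sampled for plasma levels. Cmax, Tmax and AUCinf come from the plasma concentration–time profile.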

[7] = Oral bioavailability upon p.o. dose of 10 mg/kg in rats; assay type: ADME, organism-based; conditions: rat, in vivo
[8] = Time taken by the compound to reach its maximum concentration in plasma upon p.o. dose of 10 mg/kg in rats; assay type: ADME, organism-based; parameters: dose 10 mg/kg, route oral; conditions: rat, po; how it was run: as §2
[9] = Maximum plasma concentration upon p.o. dose of 10 mg/kg in rats; assay type: ADME, organism-based; parameters: dose 10 mg/kg, route oral; conditions: rat, po; how it was run: as §2
[10] = Maximum plasma concentration upon i.v. dose of 1 mg/kg in rats; assay type: ADME, organism-based; parameters: dose 1 mg/kg, route intravenous; conditions: rat, iv; how it was run: as §2
[11] = Area under curve for the compound upon p.o. dose of 10 mg/kg in rats; assay type: ADME, organism-based; parameters: dose 10 mg/kg, route oral; conditions: rat, in vivo, po; how it was run: as §2

| SMILES | IC50 [1] [nM] | Ki [2] [nM] | Ki [3] [nM] | other results |
| --- | --- | --- | --- | --- |
| CCCCS(=O)(=O)n1c(C)c(CC(=O)O)c2cc(F)ccc21 | 842 | 634 | > 10000 | – |
| COc1ccc2c(c1)c(CC(=O)O)c(C)n2C(=O)c1ccc(Cl)cc1 [INDOMETHACIN] | – | – | – | Ki [4]: 8000 nM; EC50 [5]: 50 nM |
| Cc1c(CC(=O)O)c2cc(F)ccc2n1S(=O)(=O)c1ccc(S(C)(=O)=O)cc1 | 158 | 68 | > 10000 | AUC [6]: 619 ng·h/mL; bioavailability [7]: 56%; Tmax [8]: 1.8 h; Cmax [9]: 332 ng/mL; Cmax [10]: 1800 ng/mL; AUC [11]: 3480 ng·h/mL |
| O=C(O)C[C@@H]1CCn2c1c(Sc1ccc(Cl)cc1)c1ccc(F)cc12 | – | 0.8 | – | – |
| Cc1nc(S(=O)(=O)n2c(C)c(CC(=O)O)c3cc(F)ccc32)cn1C | > 10000 | 2980 | > 10000 | – |
| CSc1ccc(C=C2C(C)=C(CC(=O)O)c3cc(F)ccc32)cc1 [SULINDAC SULFIDE] | – | 3500 | – | – |
| COc1ccc(S(=O)(=O)n2c(C)c(CC(=O)O)c3cc(F)ccc32)cc1 | 318 | 299 | 7710 | – |

More lines, main results first:

| IC50 [1] [nM] | Ki [2] [nM] | Ki [3] [nM] | SMILES | other results |
| --- | --- | --- | --- | --- |
| 987 | 250 | 4860 | Cc1c(CC(=O)O)c2cc(F)ccc2n1S(=O)(=O)c1ccccc1 | – |
| 2180 | 457 | > 10000 | Cc1ccc(S(=O)(=O)n2c(C)c(CC(=O)O)c3cc(F)ccc32)cc1 | – |
| 44 | 19 | 1870 | Cc1c(CC(=O)O)c2cc(F)ccc2n1S(=O)(=O)c1cc(Cl)ccc1Cl | – |
| 639 | 225 | 6890 | Cc1c(CC(=O)O)c2cc(F)ccc2n1S(=O)(=O)c1cccc(F)c1 | – |
| 26 | 29 | 8460 | Cc1c(CC(=O)O)c2cc(F)ccc2n1S(=O)(=O)c1ccc(Cl)cc1 | – |
| 158 | 71 | > 10000 | Cc1c(CC(=O)O)c2cc(F)ccc2n1S(=O)(=O)c1ccc(F)cc1 | – |
